Experimental data taken from ChEMBL document CHEMBL5029182, “Discovery of aryl aminothiazole γ-secretase modulators with novel effects on amyloid β-peptide production” (Bioorg Med Chem Lett, 2021).
Activity calls are given as the source filed them. The rule behind the calls is not given here.

Key:
Format in all cases: cell-based
[1] = target: T1, Gamma-secretase (Homo sapiens) (UniProt Q96BI3+Q9NZ42+Q8WW43+P49768+Q92542+P49810); experiment: Modulation of gamma secretase in HEK293 cells expressing APP-C99 assessed as increase in Abeta37 levels at 5 uM incubated for 2 hrs by sandwich ELISA
How it was run: (§1)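 HEK293 cells stably expressing C99 with signal sequence, grown in 24-well plates. Single compound concentration 5 μM as initial screen. Aβ37, Aβ38, Aβ40 and Aβ42 secreted into medium each quantified by a specific two-antibody sandwich ELISA. Levels compared with DMSO vehicle alone.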

[2] = target: T1, Gamma-secretase (Homo sapiens); experiment: Modulation of gamma secretase in HEK293 cells expressing APP-C99 assessed as increase in Abeta38 levels at 5 uM incubated for 2 hrs by sandwich ELISA; how it was run: as §1
[3] = target: T1, Gamma-secretase (Homo sapiens); experiment: Modulation of gamma secretase in HEK293 cells expressing APP-C99 assessed as decrease in Abeta40 levels at 5 uM incubated for 2 hrs by sandwich ELISA; how it was run: as §1
[4] = target: T1, Gamma-secretase (Homo sapiens); experiment: Modulation of gamma secretase in HEK293 cells expressing APP-C99 assessed as decrease in Abeta42 levels at 5 uM incubated for 2 hrs by sandwich ELISA; how it was run: as §1
[5] = target: T1, Gamma-secretase (Homo sapiens); experiment: Modulation of gamma secretase in HEK293 cells expressing APP-C99 assessed as effect on amyloid beta peptide levels at up to 10 uM incubated for 2 hrs by sandwich ELISA; details: dose microM <=10, time 2.0 hrs
How it was run: (§2)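 Concentration-response in HEK293 cells stably expressing C99 (APP C-terminal 99 residues with signal sequence), up to a maximum of 10 μM. Secreted Aβ37, Aβ38, Aβ40 and Aβ42 in medium each measured by a specific sandwich ELISA. Total secreted Aβ also determined by ELISA. Levels compared against DMSO vehicle alone.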

[6] = target: T1, Gamma-secretase (Homo sapiens); experiment: Modulation of gamma secretase in HEK293 cells expressing APP-C99 assessed as increase in Abeta37 levels incubated for 2 hrs by sandwich ELISA; details: filed as modulator
How it was run: (§3)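 HEK293 cells transiently transfected with C99 (APP C-terminal fragment carrying a signal sequence for membrane insertion) and treated over a concentration range. Secreted Aβ37, Aβ38, Aβ40 and Aβ42 in medium each detected by a specific two-antibody sandwich ELISA. Levels expressed relative to DMSO vehicle alone.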

[7] = target: T1, Gamma-secretase (Homo sapiens); experiment: Modulation of gamma secretase in HEK293 cells expressing APP-C99 assessed as increase in Abeta38 levels incubated for 2 hrs by sandwich ELISA; details: filed as modulator; how it was run: as §3
[8] = target: T1, Gamma-secretase (Homo sapiens); experiment: Modulation of gamma secretase in HEK293 cells expressing APP-C99 assessed as decrease in Abeta40 levels incubated for 2 hrs by sandwich ELISA; how it was run: as §3
[9] = target: T1, Gamma-secretase (Homo sapiens); experiment: Modulation of gamma secretase in HEK293 cells expressing APP-C99 assessed as decrease in Abeta42 levels incubated for 2 hrs by sandwich ELISA; how it was run: as §3
[10] = target: T1, Gamma-secretase (Homo sapiens); experiment: Modulation of gamma secretase in HEK293 cells expressing APP-C99 assessed as increase in Abeta37 levels at up to 10 uM incubated for 2 hrs by sandwich ELISA; details: filed as modulator, dose microM <=10, time 2.0 hrs; how it was run: as §2
[11] = target: T1, Gamma-secretase (Homo sapiens); experiment: Modulation of gamma secretase in HEK293 cells expressing APP-C99 assessed as increase in Abeta38 levels at up to 10 uM incubated for 2 hrs by sandwich ELISA; details: dose microM <=10, time 2.0 hrs; how it was run: as §2
[12] = target: T1, Gamma-secretase (Homo sapiens); experiment: Modulation of gamma secretase in HEK293 cells expressing APP-C99 assessed as decrease in Abeta40 levels at up to 10 uM incubated for 2 hrs by sandwich ELISA; details: dose microM <=10, time 2.0 hrs; how it was run: as §2
[13] = target: T1, Gamma-secretase (Homo sapiens); experiment: Modulation of gamma secretase in HEK293 cells expressing APP-C99 assessed as decrease in Abeta42 levels at up to 10 uM incubated for 2 hrs by sandwich ELISA; details: dose microM <=10, time 2.0 hrs; how it was run: as §2

In the case of `Cc1cn(-c2ccc(-c3csc(Nc4ccc(F)c(F)c4)n3)cc2F)cn1`, the Activity [1] is reported as “inactive”, the Activity [2] is reported as “inactive” and the Activity [3] is reported as “inactive”. The Activity [4] was “inactive”.

With `Cc1cn(-c2ccc(-c3csc(NCc4ccccc4)n3)cc2F)cn1` the Activity ([5]; filed as modulator) was “Active”.

For `Cc1ccc(Nc2nc(-c3ccc(-n4cnc(C)c4)c(F)c3)cs2)c(C)c1`, the Activity [5] was “inactive”.

In the case of `Cc1cn(-c2ccc(-c3csc(Nc4ccc(F)cc4F)n3)cc2F)cn1`, the Activity ([1]; filed as modulator) is reported as “Active”, the Activity ([2]; filed as modulator) is reported as “Active” and the Activity [3] is reported as “inactive”. For the same molecule, the Activity [4] was “inactive”.

For `Cc1cn(-c2ccc(-c3csc(Nc4cccc(F)c4)n3)cc2F)cn1`, the Activity ([1]; filed as modulator) was “Active”, the Activity ([2]; filed as modulator) was “Active” and the Activity [3] was “inactive”. For the same molecule, the Activity [4] was “inactive”.

For `Cc1ccc(F)c(Nc2nc(-c3ccc(-n4cnc(C)c4)c(F)c3)cs2)c1`, the Activity [6] was “Dose-Dependent Effect”, the Activity [7] was “Dose-Dependent Effect” and the Activity [8] was “inactive”. The Activity [9] was “inactive”.

With `Cc1cn(-c2ccc(-c3csc(Nc4ccc(O)cc4)n3)cc2F)cn1` the Activity ([5]; filed as modulator) was “Active”.

In the case of `Cc1cn(-c2ccc(-c3csc(Nc4cc(F)c(C)cc4C)n3)cc2F)cn1`, the Activity [1] is reported as “inactive”, the Activity [2] is reported as “inactive” and the Activity [3] is reported as “inactive”. The Activity [4] was “inactive”.

`Cc1cn(-c2ccc(-c3csc(Nc4cc(C)c(F)cc4C)n3)cc2F)cn1` was tested, and the Activity ([1]; filed as modulator) was “Active”, the Activity ([2]; filed as modulator) was “Active” and the Activity [3] was “inactive”. The Activity [4] was “inactive”.

In the case of `Cc1cn(-c2ccc(-c3csc(Nc4cc(F)ccc4C)n3)cc2F)cn1`, the Activity [6] is reported as “Dose-Dependent Effect”, the Activity [7] is reported as “Dose-Dependent Effect” and the Activity [8] is reported as “inactive”. The Activity [9] was “inactive”.

With `Cc1cn(-c2ccc(-c3csc(NC4C5CC6CC(C5)CC4C6)n3)cc2F)cn1` (stereo unspecified) the Activity ([5]; filed as modulator) was “Active”.

With `Cc1cn(-c2ccc(-c3csc(Nc4ccc(F)cc4)n3)cc2F)cn1` the Activity ([1]; filed as modulator) was “Active”, the Activity ([2]; filed as modulator) was “Active” and the Activity [3] was “inactive”. The Activity [4] was “inactive”.

For `Cc1cn(-c2ccc(-c3csc(NC4CCCCC4)n3)cc2F)cn1`, the Activity ([5]; filed as modulator) was “Active”.

In the case of `Cc1cn(-c2ccc(-c3csc(Nc4cccc(F)c4F)n3)cc2F)cn1`, the Activity [1] is reported as “inactive”, the Activity [2] is reported as “inactive” and the Activity [3] is reported as “inactive”. For the same molecule, the Activity [4] was “inactive”.

In the case of `Cc1cn(-c2ccc(-c3csc(Nc4cc(Br)c(Br)cc4Br)n3)cc2F)cn1`, the Activity ([1]; filed as modulator) is reported as “Active”, the Activity ([2]; filed as modulator) is reported as “Active” and the Activity [3] is reported as “inactive”. For the same molecule, the Activity [4] was “inactive”.

With `Cc1cn(-c2ccc(-c3csc(Nc4cc(Cl)c(Cl)cc4Cl)n3)cc2F)cn1` the Activity [1] was “inactive”, the Activity [2] was “inactive” and the Activity [3] was “inactive”. The Activity [4] was “inactive”.

For `Cc1ccc(Nc2nc(-c3ccc(-n4cnc(C)c4)c(F)c3)cs2)c(F)c1`, the Activity [6] was “Dose-Dependent Effect”, the Activity [7] was “Dose-Dependent Effect” and the Activity [8] was “inactive”. The Activity [9] was “inactive”.

With `Cc1cn(-c2ccc(-c3csc(Nc4ccccc4F)n3)cc2F)cn1` the Activity ([1]; filed as modulator) was “Active”, the Activity ([2]; filed as modulator) was “Active” and the Activity [3] was “inactive”. The Activity [4] was “inactive”.

In the case of `CCc1cc(Nc2nc(-c3ccc(-n4cnc(C)c4)c(F)c3)cs2)c(F)cc1C`, the Activity ([3]; filed as modulator) is reported as “Active” and the Activity ([4]; filed as modulator) is reported as “Active”.

In the case of `Cc1cn(-c2ccc(-c3csc(Nc4c(F)cccc4F)n3)cc2F)cn1`, the Activity [1] is reported as “inactive”, the Activity [2] is reported as “inactive” and the Activity [3] is reported as “inactive”. For the same molecule, the Activity [4] was “inactive”.

With `Cc1cn(-c2ccc(-c3csc(Nc4ccc([N+](=O)[O-])cc4)n3)cc2F)cn1` the Activity ([5]; filed as modulator) was “Active”.

With `Cc1cn(-c2ccc(-c3csc(Nc4ccc(Cl)cc4Cl)n3)cc2F)cn1` the Activity ([1]; filed as modulator) was “Active”, the Activity ([2]; filed as modulator) was “Active” and the Activity [3] was “inactive”. The Activity [4] was “inactive”.

For `Cc1cn(-c2ccc(-c3csc(Nc4cc(F)c(F)cc4F)n3)cc2F)cn1`, the Activity [10] was “Active”, the Activity [11] was “inactive” and the Activity [12] was “inactive”. For the same molecule, the Activity [13] was “inactive”.

For `CCc1cc(Nc2nc(-c3ccc(-n4cnc(C)c4)c(F)c3)cs2)c(C)cc1C`, the Activity ([5]; filed as modulator) was “Active”.

`Cc1cn(-c2ccc(-c3csc(Nc4cc(C)c(C)cc4C)n3)cc2F)cn1` was tested, and the Activity ([5]; filed as modulator) was “Active”.

`Cc1cn(-c2ccc(-c3csc(Nc4ccccc4)n3)cc2F)cn1` was tested, and the Activity [5] was “inactive”.

With `Cc1cn(-c2ccc(-c3csc(Nc4cc(F)ccc4F)n3)cc2F)cn1` the Activity [1] was “inactive”, the Activity [2] was “inactive” and the Activity [3] was “inactive”. The Activity [4] was “inactive”.

For `Cc1cn(-c2ccc(-c3csc(Nc4c(F)cc(F)cc4F)n3)cc2F)cn1`, the Activity ([1]; filed as modulator) was “Active”, the Activity ([2]; filed as modulator) was “Active” and the Activity ([3]; filed as modulator) was “Active”. For the same molecule, the Activity ([4]; filed as modulator) was “Active”.

`Cc1cn(-c2ccc(-c3csc(Nc4ccc(F)cc4C)n3)cc2F)cn1` was tested, and the Activity [6] was “Dose-Dependent Effect”, the Activity [7] was “Dose-Dependent Effect” and the Activity [8] was “inactive”. For the same molecule, the Activity [9] was “inactive”.

In the case of `Cc1cn(-c2ccc(-c3csc(Nc4cc(C)c(C)cc4F)n3)cc2F)cn1`, the Activity ([1]; filed as modulator) is reported as “Active”, the Activity ([2]; filed as modulator) is reported as “Active” and the Activity [3] is reported as “inactive”. For the same molecule, the Activity [4] was “inactive”.
